Experimental data taken from ChEMBL document CHEMBL4049390, “Combination of amino acid/dipeptide with ligustrazine-betulinic acid as antitumor agents” (Eur J Med Chem, 2017).

How the values were obtained:
HT-29 = test: Antiproliferative activity against human HT-29 cells after 72 hrs by MTT assay; type: functional, cell-based; settings: HT-29, 72 h
In short: (§1)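 MTT assay. Log-phase cells were seeded at 3×10^3 cells/well and left overnight, then exposed to serial dilutions of compound (DMSO solutions) for 72 h in RPMI 1640 with 10% heat-inactivated FBS at 37 °C, 5% CO2. MTT (5 mg/mL, 20 µL) was added for 4 h at 37 °C and the formazan dissolved in DMSO. A490 was read. % inhibition = (1 − sample OD/control OD)×100; IC50 is the 50% growth-inhibition concentration. Triplicates, n = 3 independent experiments.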

MDCK = test: Antiproliferative activity against MDCK cells after 72 hrs by MTT assay; type: cell-based; settings: Canis lupus familiaris; in short: as §1
HepG2 = test: Antiproliferative activity against human HepG2 cells after 72 hrs by MTT assay; type: functional, cell-based; settings: HepG2, 72 h; in short: as §1
BGC-823 = test: Antiproliferative activity against human BGC823 cells after 72 hrs by MTT assay; type: functional, cell-based; settings: BGC-823, 72 h; in short: as §1
HeLa = test: Antiproliferative activity against human HeLa cells after 72 hrs by MTT assay; type: functional, cell-based; in short: as §1
A549 = test: Antiproliferative activity against human A549 cells after 72 hrs by MTT assay; type: functional, cell-based; settings: A549, 72 h; in short: as §1

SMILES	IC50 (HT-29) [µM]	IC50 (HepG2) [µM]	IC50 (BGC-823) [µM]	IC50 (HeLa) [µM]	IC50 (A549) [µM]	IC50 (MDCK) [µM]
C=C(C)[C@@H]1CC[C@]2(C(=O)OCc3nc(C)c(C)nc3C)CC[C@]3(C)[C@H](CC[C@@H]4[C@@]5(C)CC[C@H](O)C(C)(C)[C@@H]5CC[C@]43C)[C@@H]12	7.41	5.7	6.87	8	3.56	18.2
C=C(C)[C@@H]1CC[C@]2(C(=O)OCc3nc(C)c(C)nc3C)CC[C@]3(C)[C@H](CC[C@@H]4[C@@]5(C)CC[C@H](OC(=O)[C@@H](N)[C@@H](C)O)C(C)(C)[C@@H]5CC[C@]43C)[C@@H]12	6.66	3.64	7.05	8.39	4.18	> 40
C=C(C)[C@@H]1CC[C@]2(C(=O)OCc3nc(C)c(C)nc3C)CC[C@]3(C)[C@H](CC[C@@H]4[C@@]5(C)CC[C@H](OC(=O)[C@H](N)CC(=O)O)C(C)(C)[C@@H]5CC[C@]43C)[C@@H]12	> 20	> 20	> 20	> 20	> 20	> 40
C=C(C)[C@@H]1CC[C@]2(C(=O)OCc3nc(C)c(C)nc3C)CC[C@]3(C)[C@H](CC[C@@H]4[C@@]5(C)CC[C@H](OC(=O)[C@@H](N)CC(C)C)C(C)(C)[C@@H]5CC[C@]43C)[C@@H]12	> 20	> 40	> 20	> 20	> 20	> 40
C=C(C)[C@@H]1CC[C@]2(C(=O)OCc3nc(C)c(C)nc3C)CC[C@]3(C)[C@H](CC[C@@H]4[C@@]5(C)CC[C@H](OC(=O)[C@@H](N)[C@@H](C)CC)C(C)(C)[C@@H]5CC[C@]43C)[C@@H]12	15.9	12.7	> 20	> 20	14.5	> 40
C=C(C)[C@@H]1CC[C@]2(C(=O)OCc3nc(C)c(C)nc3C)CC[C@]3(C)[C@H](CC[C@@H]4[C@@]5(C)CC[C@H](OC(=O)[C@@H]6CCC(=O)N6)C(C)(C)[C@@H]5CC[C@]43C)[C@@H]12	3.78	5.86	4.7	6.59	4.11	9.24
C=C(C)[C@@H]1CC[C@]2(C(=O)OCc3nc(C)c(C)nc3C)CC[C@]3(C)[C@H](CC[C@@H]4[C@@]5(C)CC[C@H](OC(=O)CNC(=O)CNC)C(C)(C)[C@@H]5CC[C@]43C)[C@@H]12	3.37	5.27	2.07	7.38	3.02	20.6
C=C(C)[C@@H]1CC[C@]2(C(=O)OCc3nc(C)c(C)nc3C)CC[C@]3(C)[C@H](CC[C@@H]4[C@@]5(C)CC[C@H](OC(=O)[C@H](C)N)C(C)(C)[C@@H]5CC[C@]43C)[C@@H]12	7.74	> 20	6.16	6.62	6.33	> 40
C=C(C)[C@@H]1CC[C@]2(C(=O)OCc3nc(C)c(C)nc3C)CC[C@]3(C)[C@H](CC[C@@H]4[C@@]5(C)CC[C@H](OC(=O)[C@@H]6CCCN6)C(C)(C)[C@@H]5CC[C@]43C)[C@@H]12	2.73	4.54	3.47	6.33	3.36	10.2
C=C(C)[C@@H]1CC[C@]2(C(=O)OCc3nc(C)c(C)nc3C)CC[C@]3(C)[C@H](CC[C@@H]4[C@@]5(C)CC[C@H](OC(=O)[C@H](C)NC(=O)[C@H](C)N)C(C)(C)[C@@H]5CC[C@]43C)[C@@H]12	4.18	1.93	2.51	4.49	2.54	10.2
C=C(C)[C@@H]1CC[C@]2(C(=O)OCc3nc(C)c(C)nc3C)CC[C@]3(C)[C@H](CC[C@@H]4[C@@]5(C)CC[C@H](OC(=O)[C@@H](N)CO)C(C)(C)[C@@H]5CC[C@]43C)[C@@H]12	4.35	4.03	6.21	2.74	4.39	8.56
C=C(C)[C@@H]1CC[C@]2(C(=O)OCc3nc(C)c(C)nc3C)CC[C@]3(C)[C@H](CC[C@@H]4[C@@]5(C)CC[C@H](OC(=O)CN)C(C)(C)[C@@H]5CC[C@]43C)[C@@H]12	3.97	6.77	3.87	4.24	3.62	5.82
C=C(C)[C@@H]1CC[C@]2(C(=O)OCc3nc(C)c(C)nc3C)CC[C@]3(C)[C@H](CC[C@@H]4[C@@]5(C)CC[C@H](OC(=O)[C@@H](N)Cc6c[nH]c7ccccc67)C(C)(C)[C@@H]5CC[C@]43C)[C@@H]12	7.41	> 40	> 20	> 20	> 20	> 40

The next lines start with results.

IC50 (HT-29) [µM]	IC50 (HepG2) [µM]	IC50 (BGC-823) [µM]	IC50 (HeLa) [µM]	IC50 (A549) [µM]	SMILES	IC50 (MDCK) [µM]
3.19	4	2.88	2.4	1.95	C=C(C)[C@@H]1CC[C@]2(C(=O)OCc3nc(C)c(C)nc3C)CC[C@]3(C)[C@H](CC[C@@H]4[C@@]5(C)CC[C@H](OC(=O)CNC(=O)CN)C(C)(C)[C@@H]5CC[C@]43C)[C@@H]12	7.45
3.31	4.94	3.43	2.62	2.96	C=C(C)[C@@H]1CC[C@]2(C(=O)OCc3nc(C)c(C)nc3C)CC[C@]3(C)[C@H](CC[C@@H]4[C@@]5(C)CC[C@H](OC(=O)CN(C)C(=O)CN)C(C)(C)[C@@H]5CC[C@]43C)[C@@H]12	8.08
> 20	5.91	7.14	8.63	6.9	C=C(C)[C@@H]1CC[C@]2(C(=O)OCc3nc(C)c(C)nc3C)CC[C@]3(C)[C@H](CC[C@@H]4[C@@]5(C)CC[C@H](OC(=O)[C@@H](N)C(C)C)C(C)(C)[C@@H]5CC[C@]43C)[C@@H]12	> 40
4.11	3.48	0.84	2.2	2.98	C=C(C)[C@@H]1CC[C@]2(C(=O)OCc3nc(C)c(C)nc3C)CC[C@]3(C)[C@H](CC[C@@H]4[C@@]5(C)CC[C@H](OC(=O)CNC(=O)[C@@H]6CCCN6)C(C)(C)[C@@H]5CC[C@]43C)[C@@H]12	6.63
8.32	3.94	4.1	5.08	4.83	C=C(C)[C@@H]1CC[C@]2(C(=O)OCc3nc(C)c(C)nc3C)CC[C@]3(C)[C@H](CC[C@@H]4[C@@]5(C)CC[C@H](OC(=O)CN(C)C(=O)CNC)C(C)(C)[C@@H]5CC[C@]43C)[C@@H]12	10.9
3.67	2.27	4.99	3.19	3.25	C=C(C)[C@@H]1CC[C@]2(C(=O)OCc3nc(C)c(C)nc3C)CC[C@]3(C)[C@H](CC[C@@H]4[C@@]5(C)CC[C@H](OC(=O)CNC(=O)[C@H](C)N)C(C)(C)[C@@H]5CC[C@]43C)[C@@H]12	16.2
> 20	> 40	> 20	> 40	> 40	C=C(C)[C@@H]1CC[C@]2(C(=O)OCc3nc(C)c(C)nc3C)CC[C@]3(C)[C@H](CC[C@@H]4[C@@]5(C)CC[C@H](OC(=O)[C@@H](N)Cc6ccccc6)C(C)(C)[C@@H]5CC[C@]43C)[C@@H]12	> 40
3.86	4.27	4.38	4.55	5.18	C=C(C)[C@@H]1CC[C@]2(C(=O)OCc3nc(C)c(C)nc3C)CC[C@]3(C)[C@H](CC[C@@H]4[C@@]5(C)CC[C@H](OC(=O)CN(C)C(=O)[C@H](C)N)C(C)(C)[C@@H]5CC[C@]43C)[C@@H]12	14.6
1.1	4.5	3.97	3.96	3.05	C=C(C)[C@@H]1CC[C@]2(C(=O)OCc3nc(C)c(C)nc3C)CC[C@]3(C)[C@H](CC[C@@H]4[C@@]5(C)CC[C@H](OC(=O)CNC)C(C)(C)[C@@H]5CC[C@]43C)[C@@H]12	9.08
5.98	3.75	1.83	3.02	3.91	C=C(C)[C@@H]1CC[C@]2(C(=O)OCc3nc(C)c(C)nc3C)CC[C@]3(C)[C@H](CC[C@@H]4[C@@]5(C)CC[C@H](OC(=O)CN(C)C(=O)[C@@H]6CCCN6)C(C)(C)[C@@H]5CC[C@]43C)[C@@H]12	11.3
